# Active and inactive are the calls of the source. No cut-off for these calls is given here.
# How the values were obtained:
# [1] = Solubility of compound in PBS at pH 7.4 measured after 24 hrs by HPLC/UV/DAD analysis; type: physicochemical
# Summary of the method: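 10 mM DMSO stock diluted to 250 μM (2.5% DMSO) in 50 mM aqueous PBS pH 7.4. Standard prepared in MeCN/water 60:40. Sealed and shaken 24 h at 25 °C, PTFE-filtered and diluted 1:2 in buffer. Quantified by HPLC/UV/DAD at 254 nm against the 250 μM standard. Triplicate, averaged.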
# [2] = Chemical stability of compound in PBS at pH 7.4 incubated for 24 hrs under UV 254 nm stress condition by HPLC/UV/DAD analysis; type: physicochemical; conditions: read-out: Stability
# [3] = Metabolic stability in mouse liver microsome assessed as apparent decay constant at 5 uM in presence of NADPH incubated up to 60 mins by HPLC analysis; type: ADME; conditions: liver microsomes
# Summary of the method: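 Compound in MeCN was incubated at 5 µM and 37 °C in 100 mM phosphate buffer pH 7.4 with 0.5 mg/mL human or mouse liver microsomal protein. Reactions were started with an NADPH-regenerating system (2 mM NADPH, glucose-6-phosphate, G6PDH, MgCl2) and stopped with MeCN over 0–60 min. Remaining compound was measured by HPLC-UV at 254 nm, in triplicate, with first-order decay fitting.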
# [4] = Toxicity in zebrafish AB embryos assessed as changes in dead and live embryos at 25 to 75 uM measured after 24 hrs; conditions: Danio rerio, in vivo
# Danio rerio = test: In vivo inhibition of HDAC6 in zebrafish AB embryos assessed as increase in acetylation level of alpha-tubulin at 25 to 75 uM measured after 24 hrs by Western blot analysis; conditions: dose 25-75 µM
# B cell = test: Cytotoxicity against patient derived human B cells; type: toxicity, cell-based
# [5] = Cardiotoxicity in Langendorff-perfused Wistar rat heart assessed as effect on HR at 0.01 uM by ECG analysis (reference value: 252.3 +/-10.1 bpm); type: toxicity, tissue-based
# [6] = Cardiotoxicity in Langendorff-perfused Wistar rat heart assessed as effect on HR at 0.1 uM by ECG analysis (reference value: 252.3 +/-10.1 bpm); type: toxicity, tissue-based
# [7] = Cardiotoxicity in Langendorff-perfused Wistar rat heart assessed as effect on HR at 1 uM by ECG analysis (reference value: 252.3 +/-10.1 bpm); type: toxicity, tissue-based
# [8] = Cardiotoxicity in Langendorff-perfused Wistar rat heart assessed as effect on HR at 10 uM by ECG analysis (reference value: 252.3 +/-10.1 bpm); type: toxicity, tissue-based
# [9] = Cardiotoxicity in Langendorff-perfused Wistar rat heart assessed as effect on RR time at 0.01 uM by ECG analysis (reference value: 239.5+/-9.2 milliseconds); type: toxicity, tissue-based
# [10] = Cardiotoxicity in Langendorff-perfused Wistar rat heart assessed as effect on RR time at 0.1 uM by ECG analysis (reference value: 239.5+/-9.2 milliseconds); type: toxicity, tissue-based
# [11] = Cardiotoxicity in Langendorff-perfused Wistar rat heart assessed as effect on RR time at 1 uM by ECG analysis (reference value: 239.5+/-9.2 milliseconds); type: toxicity, tissue-based
# [12] = Cardiotoxicity in Langendorff-perfused Wistar rat heart assessed as effect on RR time at 10 uM by ECG analysis (reference value: 239.5+/-9.2 milliseconds); type: toxicity, tissue-based
# [13] = Cardiotoxicity in Langendorff-perfused Wistar rat heart assessed as effect on PQ interval time at 0.01 uM by ECG analysis (reference value: 45.4+/-3.9 milliseconds); type: toxicity, tissue-based
# [14] = Cardiotoxicity in Langendorff-perfused Wistar rat heart assessed as effect on PQ interval time at 0.1 uM by ECG analysis (reference value: 45.4+/-3.9 milliseconds); type: toxicity, tissue-based
# [15] = Cardiotoxicity in Langendorff-perfused Wistar rat heart assessed as effect on PQ interval time at 1 uM by ECG analysis (reference value: 45.4+/-3.9 milliseconds); type: toxicity, tissue-based
# [16] = Cardiotoxicity in Langendorff-perfused Wistar rat heart assessed as effect on PQ interval time at 10 uM by ECG analysis (reference value: 45.4+/-3.9 milliseconds); type: toxicity, tissue-based
# [17] = Cardiotoxicity in Langendorff-perfused Wistar rat heart assessed as effect on QRS interval time at 0.01 uM by ECG analysis (reference value: 13.3+/-0.6 milliseconds); type: toxicity, tissue-based
# [18] = Cardiotoxicity in Langendorff-perfused Wistar rat heart assessed as effect on QRS interval time at 0.1 uM by ECG analysis (reference value: 13.3+/-0.6 milliseconds); type: toxicity, tissue-based
# [19] = Cardiotoxicity in Langendorff-perfused Wistar rat heart assessed as effect on QRS interval time at 1 uM by ECG analysis (reference value: 13.3+/-0.6 milliseconds); type: toxicity, tissue-based
# [20] = Cardiotoxicity in Langendorff-perfused Wistar rat heart assessed as effect on QRS interval time at 10 uM by ECG analysis (reference value: 13.3+/-0.6 milliseconds); type: toxicity, tissue-based
# [21] = Cardiotoxicity in Langendorff-perfused Wistar rat heart assessed as effect on QT interval time at 0.01 uM by ECG analysis (reference value: 66.1+/-1.1 milliseconds); type: toxicity, tissue-based
# [22] = Cardiotoxicity in Langendorff-perfused Wistar rat heart assessed as effect on QT interval time at 0.1 uM by ECG analysis (reference value: 66.1+/-1.1 milliseconds); type: toxicity, tissue-based
# [23] = Cardiotoxicity in Langendorff-perfused Wistar rat heart assessed as effect on QT interval time at 1 uM by ECG analysis (reference value: 66.1+/-1.1 milliseconds); type: toxicity, tissue-based
# [24] = Cardiotoxicity in Langendorff-perfused Wistar rat heart assessed as effect on QT interval time at 10 uM by ECG analysis (reference value: 66.1+/-1.1 milliseconds); type: toxicity, tissue-based
# [25] = Cardiotoxicity in Langendorff-perfused Wistar rat heart assessed as effect on QTc interval time at 0.01 uM by ECG analysis (reference value: 66.4+/-1.3 milliseconds); type: toxicity, tissue-based
# [26] = Cardiotoxicity in Langendorff-perfused Wistar rat heart assessed as effect on QTc interval time at 0.1 uM by ECG analysis (reference value: 66.4+/-1.3 milliseconds); type: toxicity, tissue-based
# [27] = Cardiotoxicity in Langendorff-perfused Wistar rat heart assessed as effect on QTc interval time at 1 uM by ECG analysis (reference value: 66.4+/-1.3 milliseconds); type: toxicity, tissue-based
# [28] = Cardiotoxicity in Langendorff-perfused Wistar rat heart assessed as effect on QTc interval time at 10 uM by ECG analysis (reference value: 66.4+/-1.3 milliseconds); type: toxicity, tissue-based
smiles,measurement,setting,value
O=C(NO)c1ccc(CNC(=O)N2CCC(N3C(=O)[C@H](c4ccccc4)[C@H]3c3ccccc3)CC2)cc1 (racemic),solubility at 24 h,[1],70 µM
same,remaining at 24 h,[2],100%
same,"k el at 1 h, 5 µM",[3],0.000182 s⁻¹
same,Activity,[4],Non-Toxic
same,Activity,Danio rerio,Active
O=C(NO)c1ccc(CNC(=O)N2CCC(N3CC(c4ccccc4)(c4ccccc4)C3=O)CC2)cc1,Activity,B cell,Non-Toxic
same,solubility at 24 h,[1],10 µM
same,remaining at 24 h,[2],100%
same,"k el at 1 h, 5 µM",[3],0.000173 s⁻¹
same,Activity,[5],251.2 bpm
same,Activity,[6],258.4 bpm
same,Activity,[7],252 bpm
same,Activity,[8],248.4 bpm
same,Time,[9],239.8 ms
same,Time,[10],233.1 ms
same,Time,[11],237.2 ms
same,Time,[12],241.5 ms
same,Time,[13],44.4 ms
same,Time,[14],44.9 ms
same,Time,[15],46.2 ms
same,Time,[16],47.5 ms
same,Time,[17],12.8 ms
same,Time,[18],13.1 ms
same,Time,[19],13.9 ms
same,Time,[20],13.9 ms
same,Time,[21],66.7 ms
same,Time,[22],66.1 ms
same,Time,[23],68.1 ms
same,Time,[24],68.5 ms
same,Time,[25],66.9 ms
same,Time,[26],68.2 ms
same,Time,[27],68.9 ms
same,Time,[28],68.6 ms
same,Activity,[4],Non-Toxic
same,Activity,Danio rerio,Active

# Reference: ChEMBL document CHEMBL5113395, “Azetidin-2-one-based small molecules as dual hHDAC6/HDAC8 inhibitors: Investigation of their mechanism of action and impact of dual inhibition profile on cell viability” (Eur J Med Chem, 2022)
